Data set [1] concerns RAW264.7. In words: Cytotoxicity against mouse RAW264.7 cells assessed as reduction in cell viability at 50 ug/ml preincubated for 24 hrs followed by LPS induction measured after 18 hrs by MTT assay. The class given is cell-based. Conditions: raw264.7, 18 h.
Data set [2] relates to RAW264.7. The data set can be described thus: Cytotoxicity against mouse RAW264.7 cells assessed as reduction in cell viability at 50 ug/ml after 24 hrs by MTT assay. It is filed as cell-based. Conditions: raw264.7, 24 h. Background: Tetrazolium assays rely on reduction of a dye to a coloured formazan, in cell work by metabolically active cells.
Data set [3] concerns Mus musculus. The data set can be described thus: Antiinflammatory activity in Kunming mouse assessed as inhibition of xylene-induced ear edema at 50 mg/kg, ip pretreated for 30 mins followed by xylene challenge measured after 30 mins relative to control. It is filed as functional. An outline of the steps:
(§1)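 Xylene-induced ear edema in mice. Compounds were given i.p. at 12.5, 25 or 50 mg/kg. Ibuprofen and indomethacin at 50 mg/kg served as reference drugs. Ear edema weight (mg) is reported as mean ± S.D., and percent inhibition is calculated against the untreated control group.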

In data set [4] the test system is RAW264.7. The data set can be described thus: Antiinflammatory activity against mouse RAW264.7 cells assessed as LPS-stimulated IL6 release at 12.5 ug/ml after 24 hrs by ELISA relative to LPS-treated control. The class given is functional. An outline of the steps:
(§2)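 Mouse RAW 264.7 macrophages were stimulated with LPS in the presence of compound, tested at […]. TNF-α and IL-6 were measured in the culture supernatants by ELISA. Cytokine content is expressed as fold of the control group, with control set at 100%. Values are mean ± S.D. of triplicate experiments.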
In general terms: ELISA stands for enzyme-linked immunosorbent assay.

The target in data set [5] is T1, Prostaglandin G/H synthase 2 (Homo sapiens) (UniProt P35354).
T1 sequence (whole entry): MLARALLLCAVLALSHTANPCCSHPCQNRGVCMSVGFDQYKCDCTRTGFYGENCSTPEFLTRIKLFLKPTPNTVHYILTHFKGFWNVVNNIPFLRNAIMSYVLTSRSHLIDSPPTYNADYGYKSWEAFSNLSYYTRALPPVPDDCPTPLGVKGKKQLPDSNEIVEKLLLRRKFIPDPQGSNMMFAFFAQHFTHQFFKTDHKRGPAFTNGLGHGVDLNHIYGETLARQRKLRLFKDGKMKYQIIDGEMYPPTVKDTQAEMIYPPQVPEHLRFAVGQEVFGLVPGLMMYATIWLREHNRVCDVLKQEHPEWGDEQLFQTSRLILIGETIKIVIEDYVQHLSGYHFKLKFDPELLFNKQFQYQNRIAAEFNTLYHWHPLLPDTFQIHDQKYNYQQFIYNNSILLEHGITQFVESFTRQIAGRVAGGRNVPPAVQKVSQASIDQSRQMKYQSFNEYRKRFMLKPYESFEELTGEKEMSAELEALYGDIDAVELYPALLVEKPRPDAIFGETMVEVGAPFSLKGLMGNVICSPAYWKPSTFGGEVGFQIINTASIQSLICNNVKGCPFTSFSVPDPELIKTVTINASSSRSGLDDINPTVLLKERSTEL
The data set can be described thus: Inhibition of COX-2 (unknown origin) assessed as protein/GADPH ratio at 50 ug/ml relative to control. On the set-up: scale not given: the % may be the effect or the level left.

The test system of data set [6] is RAW264.7. The data set can be described thus: Antiinflammatory activity against mouse RAW264.7 cells assessed as LPS-stimulated TNFalpa release at 50 ug/ml after 24 hrs by ELISA relative to LPS-treated control. It is filed as functional. A digest of the protocol: as §2
Data set [7] deals with RAW264.7. In words: Antiinflammatory activity against mouse RAW264.7 cells assessed as LPS-stimulated IL6 release at 25 ug/ml after 24 hrs by ELISA relative to LPS-treated control. It is filed as functional. An outline of the steps:
as §2

Data set [8] has as its target Mitogen-activated protein kinase 3 (Mus musculus) (UniProt Q63844). The data set can be described thus: Inhibition of ERK phosphorylation in mouse RAW264.7 cells incubated for 24 hrs followed by LPS-stimulation measured after 24 hrs by Western blot method. It is filed as cell-based. An outline of the steps:
(§3)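 MAPK protein levels were determined by western blot in LPS-stimulated mouse RAW 264.7 cells. Data are means ± SD, compared with the control and LPS groups.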

For data set [9], the system named is RAW264.7. The data set can be described thus: Antiinflammatory activity against mouse RAW264.7 cells assessed as LPS-stimulated IL6 release at 50 ug/ml after 24 hrs by ELISA relative to LPS-treated control. The class given is functional. A digest of the protocol: as §2
In data set [10] the target is MAP kinase p38 (Mus musculus) (UniProt P47811+O08911+Q9WUI1+Q9Z1B7). In words: Inhibition of p38 phosphorylation in mouse RAW264.7 cells incubated for 24 hrs followed by LPS-stimulation measured after 24 hrs by Western blot method. The class given is cell-based. A digest of the protocol: as §3
Data set [11] is filed under the species Mus musculus. In words: Inhibition of NFkappaB in mouse RAW264.7 cells assessed as decrease in LPS-induced degradation of IkappaB preincubated for 24 hrs followed by LPS-stimulation measured after 24 hrs by Western blot method. It is filed as cell-based. An outline of the steps: (§4)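 NF-κB activation in LPS-stimulated RAW 264.7 cells was assessed by western blot of phosphorylated p65 and IκB levels. Data are means ± SD, compared with the control and LPS groups.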

Data set [12] deals with RAW264.7. The data set can be described thus: Antiinflammatory activity against mouse RAW264.7 cells assessed as decrease in LPS-stimulated TNFalpa release after 24 hrs by ELISA. It is filed as functional, cell-based. An outline of the steps:
as §2

Data set [13] concerns Mus musculus. In words: Antiinflammatory activity in Kunming mouse assessed as inhibition of xylene-induced ear edema at 12.5 mg/kg, ip pretreated for 30 mins followed by xylene challenge measured after 30 mins relative to control. The class given is functional. An outline of the steps:
as §1

The species named for data set [14] is Mus musculus. In words: Inhibition of LPS-induced NFkappaB activation in mouse RAW264.7 cells assessed as reduction p65 phosphorylation at 12.5 to 50 ug/ml preincubated for 24 hrs followed by LPS-stimulation measured after 24 hrs by Western blot method. It is filed as cell-based. An outline of the steps:
as §4
For orientation: Immunoblotting shows a protein as a band on a membrane.

For data set [15], the system named is RAW264.7. The data set can be described thus: Antiinflammatory activity against mouse RAW264.7 cells assessed as decrease in LPS-stimulated IL-6 release after 24 hrs by ELISA. It is filed as functional, cell-based. An outline of the steps: as §2
The subject of data set [16] is Mus musculus. The data set can be described thus: Antiinflammatory activity in Kunming mouse assessed as inhibition of xylene-induced ear edema at 25 mg/kg, ip pretreated for 30 mins followed by xylene challenge measured after 30 mins relative to control. It is filed as functional. A digest of the protocol: as §1

SMILES strings stand for the structures.

Mitogen-activated protein kinase 3 (Mus musculus), sequence (Q63844 whole entry): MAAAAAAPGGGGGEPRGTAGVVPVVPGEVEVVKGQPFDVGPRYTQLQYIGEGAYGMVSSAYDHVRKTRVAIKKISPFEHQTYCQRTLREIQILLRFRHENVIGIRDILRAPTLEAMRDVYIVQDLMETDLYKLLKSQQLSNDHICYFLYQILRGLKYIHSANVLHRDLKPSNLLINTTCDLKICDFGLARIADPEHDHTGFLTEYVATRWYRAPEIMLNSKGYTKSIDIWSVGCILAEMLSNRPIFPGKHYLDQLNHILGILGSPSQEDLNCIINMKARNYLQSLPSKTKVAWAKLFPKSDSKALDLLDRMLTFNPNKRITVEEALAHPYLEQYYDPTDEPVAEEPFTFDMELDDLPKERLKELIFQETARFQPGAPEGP

Regarding `CCCCCn1c2cccc3cccc(c32)n2cnnc12`, the Activity result with RAW264.7 [1] is listed as “Non-Toxic”.

`Cc1ccc(Cn2c3cccc4cccc(c43)n3cnnc23)cc1`: the Activity entry with RAW264.7 [2] was “Toxic”.

For the compound `c1ccc(Cn2c3cccc4cccc(c43)n3cnnc23)cc1`, the Activity entry in the data set on RAW264.7 [1] and in the data set on RAW264.7 [2] was “Non-Toxic” in each case.

As for `CCCCCCCCCCn1c2cccc3cccc(c32)n2cnnc12`, the Activity entry in the data set on RAW264.7 [2] was “Toxic”.

Turning to `Clc1ccc(Cn2c3cccc4cccc(c43)n3cnnc23)cc1`, the Activity entry in the data set with RAW264.7 [2] is listed as “Toxic”.

As to `Fc1cccc(Cn2c3cccc4cccc(c43)n3cnnc23)c1`, the Activity entry with RAW264.7 [1] and in the data set on RAW264.7 [2] was “Non-Toxic” throughout.

As to `CCCn1c2cccc3cccc(c32)n2cnnc12`, the Activity result with RAW264.7 [2] is recorded as “Toxic”.

As to `FC(F)(F)c1ccc(Cn2c3cccc4cccc(c43)n3cnnc23)cc1`, the Activity entry with RAW264.7 [2] is on record as “Toxic”.

As for `Fc1ccc(Cn2c3cccc4cccc(c43)n3cnnc23)cc1`, the Activity result in the data set on RAW264.7 [1] and with RAW264.7 [2] was “Non-Toxic” throughout.

`COc1ccc2c(c1)c(CC(=O)O)c(C)n2C(=O)c1ccc(Cl)cc1` [INDOMETHACIN]: the inhibition in vivo (in general, the change of the read-out against control, counted positive when it falls) at 50 mg/kg in the data set on Mus musculus [3] turned out to be 49.4%.

Turning to `Clc1cccc(Cn2c3cccc4cccc(c43)n3cnnc23)c1`, the Activity result in the data set with RAW264.7 [1] and in the data set with RAW264.7 [2] was “Toxic” throughout.

Turning to `CCCCn1c2cccc3cccc(c32)n2cnnc12`, the Activity entry with RAW264.7 [1] and in the data set on RAW264.7 [2] was “Toxic” each time.

Consider `CCCCCCn1c2cccc3cccc(c32)n2cnnc12`, for which the Activity entry in the data set with RAW264.7 [2] was “Toxic”.

In the case of `Fc1ccccc1Cn1c2cccc3cccc(c32)n2cnnc12`, in the data set on Mus musculus [3], the inhibition in vivo at 50 mg/kg was 49.3%. The Activity with RAW264.7 [4] was 71.8%; in [5], 45.2%; in the data set with RAW264.7 [6], 124.87%; in the data set on RAW264.7 [7], 68.23%; in the data set with RAW264.7 [9] it was 47.21%; in the data set with RAW264.7 [1] it was “Non-Toxic”. Further, the Activity result was “Non-Toxic” with RAW264.7 [2], “Dose-dependent effect” in the data set on RAW264.7 [12] and “Dose-dependent effect” in the data set on RAW264.7 [15]. Also, the inhibition result (in data set [8]; in data set [10]; in the data set listed under Mus musculus [11]; in the data set filed under Mus musculus [14]) was “Dose-dependent effect” each time. In the data set with Mus musculus [13], the inhibition in vivo at 12.5 mg/kg was 17.2%. In addition, the inhibition in vivo at 25 mg/kg in the data set on Mus musculus [16] was found to be 35%.

For the compound `Clc1ccc(Cn2c3cccc4cccc(c43)n3cnnc23)c(Cl)c1`, the Activity result with RAW264.7 [1] and in the data set on RAW264.7 [2] was “Non-Toxic” each time.

Consider `Clc1ccccc1Cn1c2cccc3cccc(c32)n2cnnc12`, for which the Activity result with RAW264.7 [1] and in the data set on RAW264.7 [2] was “Non-Toxic” each time.

Take `CCCCCCCCCn1c2cccc3cccc(c32)n2cnnc12`: the Activity result in the data set on RAW264.7 [2] is given as “Toxic”.

As to `Clc1cccc(Cl)c1Cn1c2cccc3cccc(c32)n2cnnc12`, the Activity result in the data set with RAW264.7 [1] and with RAW264.7 [2] was “Non-Toxic” in each case.

Regarding `Cc1cccc(Cn2c3cccc4cccc(c43)n3cnnc23)c1`, the inhibition in vivo at 50 mg/kg in the data set on Mus musculus [3] was 42.9%. Besides, the Activity in the data set with RAW264.7 [6] was 146.24%; in the data set on RAW264.7 [1] it was “Non-Toxic”; in the data set with RAW264.7 [2], “Non-Toxic”; in the data set with RAW264.7 [12], “Dose-dependent effect”; in the data set on RAW264.7 [15], “Dose-dependent effect”. The inhibition in vivo at 12.5 mg/kg in the data set on Mus musculus [13] amounted to 15.7%. In addition, the inhibition in vivo at 25 mg/kg in the data set with Mus musculus [16] amounted to 29.8%.

`CC(C)Cc1ccc(C(C)C(=O)O)cc1` (configuration not stated) [IBUPROFEN]: the inhibition in vivo at 50 mg/kg in the data set with Mus musculus [3] amounted to 28.1%.

Consider `CCCCCCCCn1c2cccc3cccc(c32)n2cnnc12`, for which the Activity entry in the data set with RAW264.7 [1] and with RAW264.7 [2] was “Toxic” each time.

The values are drawn from ChEMBL document CHEMBL4043186, “Design, synthesis, anti-inflammatory activity, and molecular docking studies of perimidine derivatives containing triazole” (Bioorg Med Chem Lett, 2017).
